≈ marks a conversion by molar mass, not a printed value.
Tests used:
Assay type in all cases: functional
[1] = system: Acinetobacter baumannii; assay: Antimicrobial activity against carbapenem-susceptible Acinetobacter baumannii isolate A1 by Etest method
Summary of the method: (§1)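 Etest strips on Mueller-Hinton agar, incubated at 37°C; MIC read from strip for clinical A. baumannii isolates A1 and A2 (clonally related, genotyped by ApaI PFGE).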

[2] = system: Acinetobacter baumannii; assay: Antimicrobial activity against carbapenem-resistant Acinetobacter baumannii isolate A2 by Etest method; summary of the method: as §1
[3] = system: Acinetobacter baumannii; assay: Antimicrobial activity against bla OXA-66 gene-deficient Acinetobacter baumannii isolate A2 by Etest method; summary of the method: as §1

Structure (SMILES) | MIC [1] [µg/mL] | MIC [2] [µg/mL] | MIC [3] [µg/mL]
CO[C@H]1/C=C/O[C@@]2(C)Oc3c(C)c(O)c4c(O)c(c(/C=N/N5CCN(C)CC5)c(O)c4c3C2=O)NC(=O)/C(C)=C\C=C\[C@H](C)[C@H](O)[C@@H](C)[C@@H](O)[C@@H](C)[C@H](OC(C)=O)[C@@H]1C [RIFAMPIN] | 8 (≈ 9.72 µM) | 8 (≈ 9.72 µM) | 128 (≈ 156 µM)
CC(C)(O/N=C(\C(=O)N[C@@H]1C(=O)N2C(C(=O)[O-])=C(C[n+]3ccccc3)CS[C@H]12)c1csc(N)n1)C(=O)O [CEFTAZIDIME] | 128 (≈ 234 µM) | 128 (≈ 234 µM) | 128 (≈ 234 µM)
C[C@@H](O)[C@H]1C(=O)N2C(C(=O)O)=C(SCCNC=N)C[C@H]12 [IMIPENEM ANHYDROUS] | 2 (≈ 6.68 µM) | 4 (≈ 13.4 µM) | 0.5 (≈ 1.67 µM)
C[C@@H](O)[C@H]1C(=O)N2C(C(=O)O)=C(S[C@@H]3CN[C@H](C(=O)N(C)C)C3)[C@H](C)[C@H]12 [MEROPENEM] | 3 (≈ 7.82 µM) | 6 (≈ 15.6 µM) | 0.5 (≈ 1.3 µM)
